Experimental data from ChEMBL document CHEMBL1157765, “Synthesis of DOTA-conjugated multimeric [Tyr3]octreotide peptides via a combination of Cu(I)-catalyzed "click" cycloaddition and thio acid/sulfonyl azide "sulfo-click" amidation and their in vivo evaluation” (J Med Chem, 2010).

How the values were obtained:
[1] = system: Pancreas; assay: Biodistribution in pancreas of BALB/c mouse bearing rat AR42J cells at 0.37 MBq, iv after 2 hrs; format: ADME, organism-based, AR-42J; details: in vivo
Summary of the method: (§1)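 AR42J tumor grown in right flank of male BALB/c nude mice (20-25 g, 6-8 weeks) by sc injection of 5 × 10⁶ cells; used after ~2 weeks at 4-6 mm diameter. Groups of five received 0.37 MBq (0.1 μg) ¹¹¹In-DOTA conjugate iv via tail vein (labeled in 0.25 M NH₄OAc pH 5.5, 95 °C, 15 min). Tissues dissected at 2, 6 or 24 h, weighed, γ-counted against 1% injected-activity standards; %ID/g, mean ± SD.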

[2] = Biodistribution in adrenal gland of BALB/c mouse bearing rat AR42J cells at 0.37 MBq, iv after 2 hrs under cold condition; format: ADME, organism-based, AR-42J; details: in vivo
Summary of the method: (§2)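 Receptor block: groups of three AR42J tumor-bearing male BALB/c nude mice co-injected iv via tail vein with 0.37 MBq (0.1 μg) ¹¹¹In-DOTA conjugate plus 50 μg octreotide. Killed by CO₂/O₂ at 2 h; blood, tumor and tissues dissected, weighed and γ-counted against 1% injected-activity standards; %ID/g reported as mean ± SD.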

[3] = system: Kidney; assay: Biodistribution in kidney of BALB/c mouse bearing rat AR42J cells at 0.37 MBq, iv after 24 hrs; format: ADME, organism-based, AR-42J; details: in vivo; summary of the method: as §1
[4] = system: Blood; assay: Biodistribution in blood of BALB/c mouse bearing rat AR42J cells at 0.37 MBq, iv after 2 hrs; format: ADME, organism-based, AR-42J; details: in vivo; summary of the method: as §1
[5] = system: Kidney; assay: Biodistribution in kidney of BALB/c mouse bearing rat AR42J cells at 0.37 MBq, iv after 6 hrs; format: ADME, organism-based, AR-42J; details: in vivo; summary of the method: as §1
[6] = Biodistribution in adrenal gland of BALB/c mouse bearing rat AR42J cells at 0.37 MBq, iv after 2 hrs; format: ADME, organism-based, AR-42J; details: in vivo; summary of the method: as §1
[7] = system: Pancreas; assay: Biodistribution in pancreas of BALB/c mouse bearing rat AR42J cells at 0.37 MBq, iv after 6 hrs; format: ADME, organism-based, AR-42J; details: in vivo; summary of the method: as §1
[8] = system: Liver; assay: Biodistribution in liver of BALB/c mouse bearing rat AR42J cells at 0.37 MBq, iv after 2 hrs; format: ADME, organism-based, AR-42J; details: in vivo; summary of the method: as §1
[9] = system: Pancreas; assay: Biodistribution in pancreas of BALB/c mouse bearing rat AR42J cells at 0.37 MBq, iv after 24 hrs; format: ADME, organism-based, AR-42J; details: in vivo; summary of the method: as §1
[10] = system: Stomach; assay: Biodistribution in stomach of BALB/c mouse bearing rat AR42J cells at 0.37 MBq, iv after 24 hrs; format: ADME, organism-based, AR-42J; details: in vivo; summary of the method: as §1
[11] = Biodistribution in tumor of BALB/c mouse bearing rat AR42J cells at 0.37 MBq, iv after 2 hrs; format: ADME, organism-based, Neoplasm, AR-42J; details: in vivo; summary of the method: as §1
[12] = system: Kidney; assay: Biodistribution in kidney of BALB/c mouse bearing rat AR42J cells at 0.37 MBq, iv after 2 hrs under cold condition; format: ADME, organism-based, AR-42J; details: in vivo; summary of the method: as §2
[13] = system: Kidney; assay: Biodistribution in kidney of BALB/c mouse bearing rat AR42J cells at 0.37 MBq, iv after 2 hrs; format: ADME, organism-based, AR-42J; details: in vivo; summary of the method: as §1
[14] = Octanol-water partition coefficient, log D at pH 7.4; format: physicochemical
Summary of the method: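 ¹¹¹In-labeled conjugate (~148 kBq) in PBS pH 7.4 mixed 1:1 with n-octanol and shaken 2 min. Phases separated by centrifugation (5 min, 250g); triplicate aliquots of each layer γ-counted. log D = log₁₀(octanol counts/aqueous counts), from at least two independent experiments.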

[15] = system: Liver; assay: Biodistribution in liver of BALB/c mouse bearing rat AR42J cells at 0.37 MBq, iv after 2 hrs under cold condition; format: ADME, organism-based, AR-42J; details: in vivo; summary of the method: as §2
[16] = system: Blood; assay: Biodistribution in blood of BALB/c mouse bearing rat AR42J cells at 0.37 MBq, iv after 2 hrs under cold condition; format: ADME, organism-based, AR-42J; details: in vivo; summary of the method: as §2
[17] = system: Blood; assay: Biodistribution in blood of BALB/c mouse bearing rat AR42J cells at 0.37 MBq, iv after 6 hrs; format: ADME, organism-based, AR-42J; details: in vivo; summary of the method: as §1
[18] = system: Stomach; assay: Biodistribution in stomach of BALB/c mouse bearing rat AR42J cells at 0.37 MBq, iv after 2 hrs; format: ADME, organism-based, AR-42J; details: in vivo; summary of the method: as §1
[19] = system: Pancreas; assay: Biodistribution in pancreas of BALB/c mouse bearing rat AR42J cells at 0.37 MBq, iv after 2 hrs under cold condition; format: ADME, organism-based, AR-42J; details: in vivo; summary of the method: as §2
[20] = system: Liver; assay: Biodistribution in liver of BALB/c mouse bearing rat AR42J cells at 0.37 MBq, iv after 24 hrs; format: ADME, organism-based, AR-42J; details: in vivo; summary of the method: as §1
[21] = target: Somatostatin receptor type 2 (Rattus norvegicus, UniProt P30680); assay: Displacement of [111In]DOTA0,Tyr3]octreotide from SSTR2 receptor in rat AR42J cells; format: cell-based, AR-42J
Somatostatin receptor type 2, sequence (P30680 whole entry): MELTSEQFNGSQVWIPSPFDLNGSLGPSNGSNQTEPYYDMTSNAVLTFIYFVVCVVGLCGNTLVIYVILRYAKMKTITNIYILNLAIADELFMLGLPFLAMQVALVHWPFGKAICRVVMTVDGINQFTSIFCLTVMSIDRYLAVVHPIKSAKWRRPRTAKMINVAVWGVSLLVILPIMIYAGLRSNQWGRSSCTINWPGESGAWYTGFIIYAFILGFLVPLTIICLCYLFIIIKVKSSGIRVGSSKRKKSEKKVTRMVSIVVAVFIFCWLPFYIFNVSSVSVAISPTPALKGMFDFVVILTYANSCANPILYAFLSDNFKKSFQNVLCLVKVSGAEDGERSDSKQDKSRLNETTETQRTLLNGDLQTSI
Summary of the method: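 AR42J cells (DMEM, 10% FCS, 37 °C, 5% CO₂) seeded 8 × 10⁵/well and grown to confluence, washed with DMEM + 0.1% BSA. Incubated 3 h at 37 °C with [¹¹¹In-DOTA⁰,Tyr³]octreotide tracer (40 000 dpm) and unlabeled peptide at 0.1-300 nM. Washed twice; cell-bound activity γ-counted. IC₅₀ from fitted sigmoidal displacement curves with 95% CI.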

[22] = Biodistribution in adrenal gland of BALB/c mouse bearing rat AR42J cells at 0.37 MBq, iv after 6 hrs; format: ADME, organism-based, AR-42J; details: in vivo; summary of the method: as §1
[23] = system: Stomach; assay: Biodistribution in stomach of BALB/c mouse bearing rat AR42J cells at 0.37 MBq, iv after 2 hrs under cold condition; format: ADME, organism-based, AR-42J; details: in vivo; summary of the method: as §2
[24] = system: Liver; assay: Biodistribution in liver of BALB/c mouse bearing rat AR42J cells at 0.37 MBq, iv after 6 hrs; format: ADME, organism-based, AR-42J; details: in vivo; summary of the method: as §1
[25] = system: Blood; assay: Biodistribution in blood of BALB/c mouse bearing rat AR42J cells at 0.37 MBq, iv after 24 hrs; format: ADME, organism-based, AR-42J; details: in vivo; summary of the method: as §1
[26] = system: Stomach; assay: Biodistribution in stomach of BALB/c mouse bearing rat AR42J cells at 0.37 MBq, iv after 6 hrs; format: ADME, organism-based, AR-42J; details: in vivo; summary of the method: as §1
[27] = Biodistribution in adrenal gland of BALB/c mouse bearing rat AR42J cells at 0.37 MBq, iv after 24 hrs; format: ADME, organism-based, AR-42J; details: in vivo; summary of the method: as §1
[28] = Biodistribution in tumor of BALB/c mouse bearing rat AR42J cells at 0.37 MBq, iv after 24 hrs; format: ADME, organism-based, Neoplasm, AR-42J; details: in vivo; summary of the method: as §1
[29] = Biodistribution in tumor of BALB/c mouse bearing rat AR42J cells at 0.37 MBq, iv after 6 hrs; format: ADME, organism-based, Neoplasm, AR-42J; details: in vivo; summary of the method: as §1
[30] = Biodistribution in tumor of BALB/c mouse bearing rat AR42J cells at 0.37 MBq, iv after 2 hrs under cold condition; format: ADME, organism-based, Neoplasm, AR-42J; details: in vivo; summary of the method: as §2
[31] = system: Spleen; assay: Biodistribution in spleen of BALB/c mouse bearing rat AR42J cells at 0.37 MBq, iv after 2 hrs; format: ADME, organism-based, AR-42J; details: in vivo; summary of the method: as §1
[32] = system: Spleen; assay: Biodistribution in spleen of BALB/c mouse bearing rat AR42J cells at 0.37 MBq, iv after 2 hrs under cold condition; format: ADME, organism-based, AR-42J; details: in vivo; summary of the method: as §2
[33] = system: Spleen; assay: Biodistribution in spleen of BALB/c mouse bearing rat AR42J cells at 0.37 MBq, iv after 6 hrs; format: ADME, organism-based, AR-42J; details: in vivo; summary of the method: as §1
[34] = system: Spleen; assay: Biodistribution in spleen of BALB/c mouse bearing rat AR42J cells at 0.37 MBq, iv after 24 hrs; format: ADME, organism-based, AR-42J; details: in vivo; summary of the method: as §1

Row | Compound | Drug uptake [1] | Drug uptake [2] | Drug uptake [3] | Drug uptake [4] | Drug uptake [5] | Drug uptake [6] | Drug uptake [7] | Drug uptake [8] | Drug uptake [9] | Drug uptake [10] | Drug uptake [11] | Drug uptake [12] | Drug uptake [13] | logD [14] | Drug uptake [15] | Drug uptake [16] | Drug uptake [17] | Drug uptake [18] | Drug uptake [19] | Drug uptake [20] | further results
1 | C[C@@H](O)[C@@H]1NC(=O)[C@H](CCCCN)NC(=O)[C@@H](Cc2c[nH]c3ccccc23)NC(=O)[C@H](Cc2ccc(O)cc2)NC(=O)[C@@H](NC(=O)[C@@H](Cc2ccccc2)NC(=O)CCCCCn2cc(COc3cccc(C(=O)NS(=O)(=O)CCNC(=O)CN4CCN(CC(=O)O)CCN(CC(=O)O)CCN(CC(=O)O)CC4)c3)nn2)CSSC[C@@H](C(=O)N[C@H](CO)[C@@H](C)O)NC1=O | 2.92 % ID/g | 2.38 % ID/g | 2.53 % ID/g | 0.27 % ID/g | 10.96 % ID/g | 1.86 % ID/g | 0.63 % ID/g | 0.52 % ID/g | 0.17 % ID/g | 2.83 % ID/g | 42.33 % ID/g | 62.74 % ID/g | 54.19 % ID/g | -2.2 | 3.61 % ID/g | 3.46 % ID/g | 0.13 % ID/g | 7.54 % ID/g | 1.07 % ID/g | 0.09 % ID/g | IC50 [21]: 1.32 nM; Drug uptake [22]: 0.78 % ID/g; Drug uptake [23]: 2.16 % ID/g; Drug uptake [24]: 0.22 % ID/g; Drug uptake [25]: 0.04 % ID/g; Drug uptake [26]: 6.11 % ID/g; Drug uptake [27]: 0.63 % ID/g; Drug uptake [28]: 10.75 % ID/g; Drug uptake [29]: 21.32 % ID/g; Drug uptake [30]: 4.82 % ID/g
2 | C[C@@H](O)[C@@H]1NC(=O)[C@H](CCCCN)NC(=O)[C@@H](Cc2c[nH]c3ccccc23)NC(=O)[C@H](Cc2ccc(O)cc2)NC(=O)[C@@H](NC(=O)[C@@H](Cc2ccccc2)NC(=O)CCCCCn2cc(COc3cc(OCc4cn(CCCCCC(=O)N[C@H](Cc5ccccc5)C(=O)N[C@H]5CSSC[C@@H](C(=O)N[C@H](CO)[C@@H](C)O)NC(=O)[C@H]([C@@H](C)O)NC(=O)[C@H](CCCCN)NC(=O)[C@@H](Cc6c[nH]c7ccccc67)NC(=O)[C@H](Cc6ccc(O)cc6)NC5=O)nn4)cc(C(=O)NCCOc4cc(OCCNC(=O)c5cc(OCc6cn(CCCCCC(=O)N[C@H](Cc7ccccc7)C(=O)N[C@H]7CSSC[C@@H](C(=O)N[C@H](CO)[C@@H](C)O)NC(=O)[C@H]([C@@H](C)O)NC(=O)[C@H](CCCCN)NC(=O)[C@@H](Cc8c[nH]c9ccccc89)NC(=O)[C@H](Cc8ccc(O)cc8)NC7=O)nn6)cc(OCc6cn(CCCCCC(=O)N[C@H](Cc7ccccc7)C(=O)N[C@H]7CSSC[C@@H](C(=O)N[C@H](CO)[C@@H](C)O)NC(=O)[C@H]([C@@H](C)O)NC(=O)[C@H](CCCCN)NC(=O)[C@@H](Cc8c[nH]c9ccccc89)NC(=O)[C@H](Cc8ccc(O)cc8)NC7=O)nn6)c5)cc(C(=O)NS(=O)(=O)CCNC(=O)CN5CCN(CC(=O)O)CCN(CC(=O)O)CCN(CC(=O)O)CC5)c4)c3)nn2)CSSC[C@@H](C(=O)N[C@H](CO)[C@@H](C)O)NC1=O | 1.02 % ID/g | 54.56 % ID/g | 10.6 % ID/g | 0.27 % ID/g | 7.65 % ID/g | 4.05 % ID/g | 2.04 % ID/g | 47.6 % ID/g | 1.17 % ID/g | 1.13 % ID/g | 0.52 % ID/g | 7.44 % ID/g | 4.62 % ID/g | -0.71 | 2.96 % ID/g | 0.44 % ID/g | 0.62 % ID/g | 1.04 % ID/g | 0.29 % ID/g | 52.71 % ID/g | Drug uptake [31]: 16.84 % ID/g; Drug uptake [32]: 23.45 % ID/g; Drug uptake [33]: 23.92 % ID/g; Drug uptake [34]: 20.26 % ID/g; IC50 [21]: 14 nM; Drug uptake [22]: 18.98 % ID/g; Drug uptake [23]: 3.02 % ID/g; Drug uptake [24]: 70.97 % ID/g; Drug uptake [25]: 2.52 % ID/g; Drug uptake [26]: 1.4 % ID/g; Drug uptake [27]: 11.39 % ID/g; Drug uptake [28]: 1.53 % ID/g; Drug uptake [29]: 1.03 % ID/g; Drug uptake [30]: 1.19 % ID/g
